Laboratory results taken from ChEMBL document CHEMBL4665841, “Rapid Solid-Phase Construction of Serine Hydrolase Probes Results in Selective Activity-Based Probes for Acyl Protein Thioesterases-1/2” (J Med Chem, 2020).
Calls of active or inactive are those of the source. No cut-off for these calls is given here.

Columns and labels:
[1] = target: T1, Acyl-protein thioesterase 1/2 (Mus musculus) (UniProt P97823+Q9WTL7); experiment: (§1) Inhibition of FP-Rh binding to APT-1/2 in mouse brain cytosolic fraction preincubated for 1 hr followed by FP-Rh addition and measured after 1 hr by SDS-PAGE analysis; assay type: tissue-based; conditions: time 2.0 hrs
T1 sequence (P97823 whole entry, looked up): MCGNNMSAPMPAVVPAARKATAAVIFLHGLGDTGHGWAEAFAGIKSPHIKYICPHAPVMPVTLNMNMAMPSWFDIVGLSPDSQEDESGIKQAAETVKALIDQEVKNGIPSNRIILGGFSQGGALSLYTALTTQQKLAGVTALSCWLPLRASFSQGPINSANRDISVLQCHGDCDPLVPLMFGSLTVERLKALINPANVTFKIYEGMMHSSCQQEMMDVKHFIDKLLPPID
T1 sequence (Q9WTL7 whole entry, looked up): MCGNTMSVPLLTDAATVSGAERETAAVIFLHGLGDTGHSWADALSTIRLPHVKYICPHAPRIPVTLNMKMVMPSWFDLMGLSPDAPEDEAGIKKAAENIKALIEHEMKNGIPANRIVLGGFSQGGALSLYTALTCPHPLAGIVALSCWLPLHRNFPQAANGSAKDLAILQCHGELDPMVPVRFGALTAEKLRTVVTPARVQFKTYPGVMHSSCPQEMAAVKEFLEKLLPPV
Procedure, shortened: (§2)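 Apparent IC50 by competitive ABPP. Mouse brain cytosolic or membrane fraction (1 mg/mL) preincubated 1 h at RT with six inhibitor concentrations (1:3 serial dilution from top 30 μM or 370 nM; 100x DMSO stock), then FP-rhodamine 1 h. 12% SDS-PAGE, fluorescence at 532/568 nm. Band intensities normalized to uninhibited FP-Rh control (100%); IC50 fitted from dose-response curve.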

[2] = target: T1, Acyl-protein thioesterase 1/2 (Mus musculus); experiment: Inhibition of FP-Rh binding to APT-1/2 in mouse brain membrane fraction preincubated for 1 hr followed by FP-Rh addition and measured after 1 hr by SDS-PAGE analysis; assay type: cell membranes; conditions: time 2.0 hrs; procedure, shortened: as §2
Mus musculus = organism: Mus musculus; experiment: Selectivity ratio of apparent IC50 for inhibition of FP-Rh binding to ABHD6 in mouse brain cytosolic fraction to apparent IC50 for inhibition of FP-Rh binding to APT-1/2 in mouse brain membrane fraction; assay type: cell membranes
Procedure, shortened: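 Ratio of apparent IC50 values from competitive ABPP in mouse brain fractions (1 mg/mL). Each IC50 came from a 1 h inhibitor preincubation over six 1:3-diluted concentrations, then 1 h FP-rhodamine. 12% SDS-PAGE and in-gel fluorescence; band intensity normalized to uninhibited control, then fitted to a dose-response curve.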

[3] = target: T2, Monoacylglycerol lipase ABHD6 (Mus musculus, UniProt Q8R2Y0); experiment: Inhibition of FP-Rh binding to ABHD6 in mouse brain cytosolic fraction preincubated for 1 hr followed by FP-Rh addition and measured after 1 hr by SDS-PAGE analysis; assay type: tissue-based; procedure, shortened: as §2
T2 sequence (Q8R2Y0 whole entry): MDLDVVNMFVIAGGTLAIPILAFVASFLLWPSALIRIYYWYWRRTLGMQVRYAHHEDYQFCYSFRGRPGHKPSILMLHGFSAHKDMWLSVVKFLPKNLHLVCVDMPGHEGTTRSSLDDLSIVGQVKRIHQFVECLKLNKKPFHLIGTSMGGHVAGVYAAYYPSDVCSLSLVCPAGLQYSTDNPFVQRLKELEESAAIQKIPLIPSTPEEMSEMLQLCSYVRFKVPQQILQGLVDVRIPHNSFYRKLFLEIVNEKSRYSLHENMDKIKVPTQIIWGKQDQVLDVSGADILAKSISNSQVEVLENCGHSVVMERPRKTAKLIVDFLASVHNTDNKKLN

[4] = target: Acyl-protein thioesterase 1/2 (Mus musculus, UniProt P97823+Q9WTL7); experiment: as §1; assay type: tissue-based; procedure, shortened: as §2
[5] = target: T1, Acyl-protein thioesterase 1/2 (Mus musculus); experiment: Inhibition of APT-1/2 in mouse brain membrane fraction at 1 uM preincubated for 1 hr followed by TAMRA-Lys(biotin)-NH-propyne addition and measured after 1 hr click chemistry labelling based Western blot analysis; assay type: cell membranes; conditions: time 2.0 hrs
Procedure, shortened: (§3)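 Cytosolic or membrane mouse brain fraction (1 mg/mL) treated 1 h with 1 μM probe (100x DMSO stock) or DMSO. Click with TAMRA-Lys(biotin)-NHpropyne tag, THPTA, CuSO4, ascorbate, 1 h RT. Two cold-acetone precipitations, redissolved in PBS/2% SDS, diluted to 0.4% SDS, streptavidin pull-down 1 h at 25 °C. Gel fluorescence scanned, then blotted with anti-APT-1 or anti-APT-2 (0.5 μg/mL) overnight, HRP anti-rabbit, chemiluminescence.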

[6] = target: T1, Acyl-protein thioesterase 1/2 (Mus musculus); experiment: Inhibition of APT-1/2 in mouse brain cytosolic fraction at 0.1 to 1 uM preincubated for 1 hr followed by TAMRA-alkyne addition and measured after 1 hr by SDS-PAGE analysis based click chemistry labelling method; assay type: tissue-based; conditions: dose microM 0.1-1, time 2.0 hrs
Procedure, shortened: (§4)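 Mouse brain cytosolic or membrane fraction (1 mg/mL; membrane pellet from 100,000 g spin, in 20 mM HEPES, 2 mM DTT, pH 7.2) incubated 1 h with probe added from 100x DMSO stock. CuAAC click with TAMRA-alkyne, THPTA, sodium ascorbate and CuSO4 for 1 h at room temperature; boiled in sample buffer, 12% SDS-PAGE, in-gel fluorescence.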

[7] = target: Acyl-protein thioesterase 1/2 (Homo sapiens) (UniProt O75608+O95372); experiment: Inhibition of FP-Rh binding to APT-1/2 in human A-431 cells at 1 uM preincubated for 2 hrs followed by compound washout and subsequent FP-Rh addition and measured after 1 hr by SDS-PAGE analysis
Chain of Acyl-protein thioesterase 1/2 (Homo sapiens) (O75608 whole entry, looked up): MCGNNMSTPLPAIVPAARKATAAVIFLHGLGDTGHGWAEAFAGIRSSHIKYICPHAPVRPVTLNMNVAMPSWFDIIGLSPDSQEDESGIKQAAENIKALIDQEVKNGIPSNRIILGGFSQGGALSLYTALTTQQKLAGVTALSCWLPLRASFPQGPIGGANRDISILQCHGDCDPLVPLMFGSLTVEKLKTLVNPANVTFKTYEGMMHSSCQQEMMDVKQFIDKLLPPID
Chain of Acyl-protein thioesterase 1/2 (Homo sapiens) (O95372 whole entry, looked up): as the sequence (Q9WTL7 whole entry, looked up) above, with N154A, T193S counted along it

[8] = target: T1, Acyl-protein thioesterase 1/2 (Mus musculus); experiment: Inhibition of APT-1/2 in mouse brain membrane fraction at 0.1 to 1 uM preincubated for 1 hr followed by TAMRA-alkyne addition and measured after 1 hr by SDS-PAGE analysis based click chemistry labelling method; assay type: cell membranes; conditions: dose microM 0.1-1, time 2.0 hrs; procedure, shortened: as §4
[9] = target: T1, Acyl-protein thioesterase 1/2 (Mus musculus); experiment: Inhibition of APT-1/2 in mouse brain cytosolic fraction at 1 uM preincubated for 1 hr followed by TAMRA-Lys(biotin)-NH-propyne addition and measured after 1 hr click chemistry labelling based Western blot analysis; assay type: tissue-based; conditions: time 2.0 hrs; procedure, shortened: as §3

inhibition [1] | inhibition [2] | Ratio IC50 (Mus musculus) | IC50 [3] | IC50(app) [4] | inhibition [5] | inhibition [6] | inhibition [7] | inhibition [8] | inhibition [9] | Structure (SMILES)
 | Active | > 65 | > 30 µM | 0.46 µM |  |  |  |  |  | [N-]=[N+]=NCCCC[C@H](NC(=O)CCCCCNC(=O)[C@H](Cc1ccccc1)NC(=O)C1CCN(C(=O)n2ccnn2)CC1)C(N)=O
 | Active | > 2500 | > 30 µM | 0.0118 µM | Active | Active | Active | Active | Active | [N-]=[N+]=NCCCC[C@H](NC(=O)CCCCCNC(=O)CN(Cc1ccccc1)C(=O)C1CCN(C(=O)n2ccnn2)CC1)C(N)=O
 | Active | 250 | 7.4 µM | 0.0279 µM | Active | Active | Active | Active | Active | [N-]=[N+]=NCCCC[C@H](NC(=O)CCCCCNC(=O)c1ccc(CN2CCN(C(=O)n3ccnn3)CC2)cc1)C(N)=O

More lines, now with the values behind:

Structure (SMILES) | inhibition [1] | inhibition [2] | Ratio IC50 (Mus musculus) | IC50 [3] | IC50(app) [4] | inhibition [5] | inhibition [6] | inhibition [7] | inhibition [8] | inhibition [9]
[N-]=[N+]=NCCCC[C@H](NC(=O)CCCCCNC(=O)CN(Cc1ccccc1)C(=O)C1CCN(C(=O)ON2C(=O)CCC2=O)CC1)C(N)=O | Active | Active |  |  |  |  |  |  |  | 
[N-]=[N+]=NCCCC[C@H](NC(=O)CCCCCNC(=O)c1ccc(CN2CCN(C(=O)ON3C(=O)CCC3=O)CC2)cc1)C(N)=O | Active | Active |  |  |  |  |  |  |  | 
